In PMC11962346 (Chemistry (Weinheim an Der Bergstrasse, Germany), 2025):
*1 amine or outer side, *2 acyl side, *3 side chain or, on linkers, in order; H or OH if unused. Where a SMILES comes first, the peptide text is derived from it. Bridges are numbered along the chain shown (N, C = ends). The star is where a group is joined. X1 = CC(C)C[C@@H](CNC(=O)N1C[C@@H](SCCCCCC[*:1])C[C@H]1C(N)=O)NC(=O)NC[C@H](CC(C)C)N[*:2]; X4 = CC(C)C[C@@H](CNC(=O)N1CCC[C@H]1C(N)=O)NC(=O)NC[C@H](CC(C)C)N*; X2 = CC(C)C[C@@H](CNC(=O)N[C@@H](C)CNC(=O)N1CCC[C@H]1C(N)=O)N*

Tests used:
p53‐hDM2 interaction = p53‐hDM2 interaction (Homo sapiens, UniProt Q00987); assay: TR-FRET; format: binding; conditions: for IC50: IC50±SEM hDM2, 9-point curves in duplicates; for inhibition at 0.1 µM: read-out: Inhibition at 100 nM (%) hDM2
p53‐hDMX interaction = target: T1, p53‐hDMX interaction (Homo sapiens, UniProt O15151); assay: TR-FRET; format: binding; conditions: for IC50: IC50±SEM hDMX, 9-point curves in duplicates; for inhibition at 0.1 µM: read-out: Inhibition at 100 nM (%) hDMX
T1 sequence (O15151 1-490): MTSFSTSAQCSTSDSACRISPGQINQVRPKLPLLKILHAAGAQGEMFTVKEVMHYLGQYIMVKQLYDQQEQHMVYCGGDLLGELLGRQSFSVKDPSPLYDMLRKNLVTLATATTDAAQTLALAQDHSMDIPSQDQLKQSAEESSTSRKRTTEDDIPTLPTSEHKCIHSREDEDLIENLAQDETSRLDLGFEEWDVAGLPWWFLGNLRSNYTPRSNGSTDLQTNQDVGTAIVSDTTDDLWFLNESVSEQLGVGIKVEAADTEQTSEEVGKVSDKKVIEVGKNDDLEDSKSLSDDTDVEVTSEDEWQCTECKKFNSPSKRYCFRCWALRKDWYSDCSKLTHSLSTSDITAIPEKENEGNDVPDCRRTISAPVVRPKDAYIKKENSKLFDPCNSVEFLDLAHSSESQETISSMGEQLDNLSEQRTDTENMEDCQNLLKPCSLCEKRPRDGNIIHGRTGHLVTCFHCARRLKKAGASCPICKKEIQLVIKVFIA

HCT116 cells [1] = assay: RT-qPCR of p53 target genes p21 and hDM2; format: cell-based, human; conditions: 6 hours treatment, n=3
p53wt HCT116 cells = assay: Western blot of p53 protein levels; format: cell-based, human; conditions: 6 hours treatment, 0.1 to 40 µM
In short: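 p53wt HCT116 cells in exponential growth, seeded one day ahead, were exposed to test compound for 6 h without serum, then lysed in RIPA. SDS-PAGE, wet transfer to nitrocellulose, 5% BSA/TBS-T block 1 h RT. Anti-p53 and anti-GAPDH overnight at 4 °C, infrared anti-mouse secondary 1.5 h RT. Positive control was a reference hDM2 inhibitor. Three independent biological replicates.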

HCT116 cells [2] = assay: MTS cell viability assay; format: cell-based, human; conditions: 3 days of incubation
In short: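 HCT116 cells (passages 47–50; DMEM, 10% heat-inactivated FCS, 37 °C, 5% CO₂) seeded at 3×10³ cells/well with test compound at various concentrations in serum-free medium for 8 h. Serum (10%) then added for 64 h more. MTS reagent added, absorbance read at 490 nm, % viability taken versus untreated cells. Two independent experiments, three technical replicates each.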

Chain of p53‐hDM2 interaction (Q00987 whole entry): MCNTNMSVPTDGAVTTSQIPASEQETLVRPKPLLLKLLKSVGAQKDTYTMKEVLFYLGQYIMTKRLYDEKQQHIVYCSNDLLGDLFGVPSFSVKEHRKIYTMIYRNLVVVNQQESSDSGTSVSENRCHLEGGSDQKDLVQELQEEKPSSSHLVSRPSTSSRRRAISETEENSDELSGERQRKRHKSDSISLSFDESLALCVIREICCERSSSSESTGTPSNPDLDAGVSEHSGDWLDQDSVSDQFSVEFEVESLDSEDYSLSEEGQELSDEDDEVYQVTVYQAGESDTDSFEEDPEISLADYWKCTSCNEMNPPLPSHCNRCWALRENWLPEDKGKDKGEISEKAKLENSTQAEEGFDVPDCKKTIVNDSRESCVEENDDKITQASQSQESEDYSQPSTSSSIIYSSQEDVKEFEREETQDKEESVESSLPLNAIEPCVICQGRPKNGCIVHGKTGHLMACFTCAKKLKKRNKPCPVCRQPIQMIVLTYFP

| Structure (SMILES) | IC50 (p53‐hDM2 interaction) [nM] | inhibition at 0.1 µM (p53‐hDM2 interaction) [%] | IC50 (p53‐hDMX interaction) [nM] | inhibition at 0.1 µM (p53‐hDMX interaction) [%] | mRNA of target genes p21 and hDM2 (RT-qPCR) (HCT116 cells [1]) | p53 protein levels (western blot) (p53wt HCT116 cells) | viability of p53wt HCT116 cells (in words) (HCT116 cells [2]) |
| --- | --- | --- | --- | --- | --- | --- | --- |
| CC(C)C[C@@H](CNC(=O)N[C@@H](C)CNC(=O)N1CCC[C@H]1C(N)=O)NC(=O)[C@H](C)NC(=O)[C@H](Cc1c[nH]c2ccccc12)NC(=O)[C@H](Cc1ccc(O)cc1)NC(=O)[C@H](CCC(=O)O)NC(=O)[C@H](C)NC(=O)[C@H](Cc1ccccc1)NC(=O)[C@H](CO)NC(=O)[C@@H](N)[C@@H](C)O [Compound 3] (H-TSFAEYWA-X2) | 54 ± 17 | 43 | 247 ± 42 | 19 | – | – | – |
| CC(=O)N[C@@H](CCCCN)C(=O)N[C@H](C(=O)N[C@@H](Cc1ccccc1)C(=O)N[C@H]1CSCCCCCCS[C@H]2C[C@@H](C(N)=O)N(C2)C(=O)NC[C@H](CC(C)C)NC(=O)NC[C@H](CC(C)C)NC(=O)[C@H](C)NC(=O)[C@H](Cc2c[nH]c3ccccc23)NC(=O)[C@H](Cc2ccc(O)cc2)NC(=O)[C@H](CCC(=O)O)NC1=O)[C@@H](C)O [Compound 10 a] (Ac-KTFCEYWA; linker 4-C via X1) | 3 ± 0.1 | – | 63 ± 12 | – | dose‐dependent induction of mRNA of target genes p21 and hDM2 | dose‐dependent increase of p53 levels | effective in reducing the viability of p53wt HCT116 cells in a concentration‐dependent manner |
| CC(C)C[C@@H](CNC(=O)N1CCC[C@H]1C(N)=O)NC(=O)NC[C@H](CC(C)C)NC(=O)[C@H](C)NC(=O)[C@H](Cc1c[nH]c2ccccc12)NC(=O)[C@H](Cc1ccc(O)cc1)NC(=O)[C@H](CCC(=O)O)NC(=O)[C@H](C)NC(=O)[C@H](Cc1ccccc1)NC(=O)[C@H](CO)NC(=O)[C@@H](N)[C@@H](C)O [Compound 4] (H-TSFAEYWA-X4) | 6.13 ± 0.08 | 99 | 115 ± 5 | 46 | – | – | – |
| CC(C)C[C@H]1CNC(=O)N2C[C@H](C[C@H]2C(N)=O)SCCCCCCSC[C@H](NC(=O)[C@H](Cc2ccccc2)NC(=O)[C@H](CO)NC(=O)[C@@H](N)[C@@H](C)O)C(=O)N[C@@H](CCC(=O)O)C(=O)N[C@@H](Cc2ccc(O)cc2)C(=O)N[C@@H](Cc2c[nH]c3ccccc23)C(=O)N[C@@H](C)C(=O)N[C@@H](CC(C)C)CNC(=O)N1 [Compound 8 a] (H-TSFCEYWA; linker 4-C via X1) | 1.91 ± 0.05 | 99 | 75 ± 4 | 66 | – | – | – |
